Assay results: ChEMBL document CHEMBL4610063, “Mangiferin: A promising natural xanthone from Mangifera indica for the control of acyclovir - resistant herpes simplex virus 1 infection” (Bioorg Med Chem, 2020)
Values after ≈ are worked out from the molar mass of the structure shown. Active and inactive are the calls of the source. The calls are words filed in the database; no cut-off is given here.

Legend:
[1] = Cytotoxicity against African green monkey Vero cells assessed as reduction in cell viability incubated for 72 hrs by MTT assay; type: cell-based; conditions: chlorocebus sabaeus
Procedure, shortened: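 Vero cells exposed to mangiferin 31.25–500 μg/mL for 72 h at 37 °C, 5% CO2. Viability read by MTT as At/Ac × 100 versus untreated cells; CC50 from linear regression.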

Human alphaherpesvirus 1 [2] = assay: Antiviral activity against ACV-sensitive Herpes simplex virus 1 KOS infected in African green monkey Vero cells assessed as inhibition of viral infection at 3.12 ug/ml measured after 72 hrs by crystal violet staining based plaque reduction assay relative to control; type: functional; conditions: Human alphaherpesvirus 1, strain KOS
Procedure, shortened: (§1)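 Vero monolayers infected with HSV-1 KOS (10^5 PFU/mL) with mangiferin (3.12, 6.25, 12.5, 25 μg/mL) added at infection (0 h). Overlay of nutrient agarose with 25 mM MgCl2; plaques counted after 72 h at 37 °C, 5% CO2, fixed in 20% formaldehyde/PBS and stained with 0.5% crystal violet. %VI versus virus control; triplicate experiments.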

Human alphaherpesvirus 1 [3] = assay: Antiviral activity against ACV-sensitive Herpes simplex virus 1 KOS infected in African green monkey Vero cells assessed as inhibition of viral infection at 6.25 ug/ml measured after 72 hrs by crystal violet staining based plaque reduction assay relative to control; type: functional; conditions: Human alphaherpesvirus 1, strain KOS; procedure, shortened: as §1
Human alphaherpesvirus 1 [4] = assay: Antiviral activity against ACV-sensitive Herpes simplex virus 1 KOS infected in African green monkey Vero cells assessed as inhibition of viral infection at 12.5 ug/ml measured after 72 hrs by crystal violet staining based plaque reduction assay relative to control; type: functional; conditions: Human alphaherpesvirus 1, strain KOS
Procedure, shortened: (§2)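 Plaque reduction in Vero cells. Mangiferin at 3.12, 6.25, 12.5 or 25 μg/mL is added at infection (0 h) with HSV-1 (10^5 PFU/mL). Agarose overlay with 25 mM MgCl2, 72 h at 37 °C/5% CO2, 20% formaldehyde fix, 0.5% crystal violet stain. %VI is taken against virus control. IC50 comes from linear regression of inhibition curves. Triplicate independent experiments.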

Human alphaherpesvirus 1 [5] = assay: Antiviral activity against ACV-sensitive Herpes simplex virus 1 KOS infected in African green monkey Vero cells assessed as inhibition of viral infection at 25 ug/ml measured after 72 hrs by crystal violet staining based plaque reduction assay relative to control; type: functional; conditions: Human alphaherpesvirus 1, strain KOS; procedure, shortened: as §2
Human alphaherpesvirus 1 [6] = assay: Antiviral activity against ACV-resistant Herpes simplex virus 1 AR-29 infected in African green monkey Vero cells assessed as inhibition of viral infection measured after 72 hrs by crystal violet staining based plaque reduction assay; type: functional, organism-based; conditions: Human alphaherpesvirus 1, AR-29, Vero; procedure, shortened: as §2
Human alphaherpesvirus 1 [7] = assay: Antiviral activity against ACV-sensitive Herpes simplex virus 1 KOS infected in African green monkey Vero cells assessed as inhibition of viral infection measured after 72 hrs by crystal violet staining based plaque reduction assay; type: functional, organism-based; conditions: Human alphaherpesvirus 1, strain KOS; procedure, shortened: as §2
[8] = Selectivity index, ratio of CC50 for African green monkey Vero cells to IC50 for Herpes simplex virus 1 AR-29 infected in African green monkey Vero cells; type: toxicity; conditions: read-out: Ratio CC50/IC50
Procedure, shortened: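 SI = CC50 (Vero, MTT, 72 h) / IC50 from plaque reduction with mangiferin added at infection (0 h) against HSV-1 AR-29 or KOS; IC50 by linear regression of viral inhibition curves.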

Human alphaherpesvirus 1 [9] = assay: Antiviral activity against ACV-sensitive Herpes simplex virus 1 KOS infected in female Balb/c mouse assessed as reduction in ulcerated lesion at 0.7% w/w applied topically 5 times a day at 3 hrs interval for 10 days measured on day 2 to day 7 post infection; type: functional, organism-based; conditions: strain KOS
Procedure, shortened: (§3)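 Balb/c mice (5 weeks, 22–27 g; six per group, sexes tested separately) had the right mid-flank depilated under i.p. anaesthesia and needle-scarified 24 h later. They were inoculated with 70 μL HSV-1 KOS (10^5 PFU/mL). From 4 h post-infection, O/W emulsion with 0.7% w/w mangiferin or ACV cream (50 mg/g) was applied topically 5 times daily for 10 days. Lesions were scored daily.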

Human alphaherpesvirus 1 [10] = assay: Antiviral activity against ACV-sensitive Herpes simplex virus 1 KOS infected in male Balb/c mouse assessed as reduction in vesicles at 0.7% w/w applied topically 5 times a day at 3 hrs interval for 10 days measured on day 2 post infection; type: functional, organism-based; conditions: strain KOS; procedure, shortened: as §3
Human alphaherpesvirus 1 [11] = assay: Antiviral activity against ACV-sensitive Herpes simplex virus 1 KOS infected in African green monkey Vero cells assessed as inhibition of viral adsorption at 3.12 ug/mL preincubated for 30 mins and measured after 1 hr by plaque reduction assay relative to control; type: functional; conditions: Human alphaherpesvirus 1, strain KOS
Procedure, shortened: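 Vero cells pre-chilled 30 min at 4 °C, then given mangiferin (3.12–25 μg/mL) together with HSV-1 KOS (10^5 PFU/mL); 1 h adsorption at 4 °C, then plaque reduction: agarose/DMEM overlay with 25 mM MgCl2, 72 h at 37 °C, formaldehyde fixation, crystal violet stain. %VI = 1 − PFU treated/PFU virus control; triplicate independent experiments.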

Human alphaherpesvirus 1 [12] = assay: Antiviral activity against ACV-sensitive Herpes simplex virus 1 KOS infected in male Balb/c mouse assessed as reduction in ulcerated lesion at 0.7% w/w applied topically 5 times a day at 3 hrs interval for 10 days measured on day 5 post infection; type: functional, organism-based; conditions: strain KOS; procedure, shortened: as §3
Human alphaherpesvirus 1 [13] = assay: Antiviral activity against ACV-resistant Herpes simplex virus 1 AR-29 infected in male Balb/c mouse assessed as reduction in zosteriform lesion at 0.7% w/w applied topically 5 times a day at 3 hrs interval for 10 days measured on day 5 post infection; type: functional, organism-based
Procedure, shortened: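 Balb/c mice, 5 weeks old, six per group. Right mid-flank depilated under i.p. anaesthesia, needle-scarified 24 h later and inoculated with 70 μL HSV-1 AR-29 (10^5 PFU/mL). Topical 0.7% w/w O/W emulsion or ACV cream (50 mg/g) starts 4 h post-infection, 5 times daily for 10 days. Lesions are scored daily.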

[14] = Toxicity in Balb/c mouse infected with ACV-sensitive Herpes simplex virus 1 KOS assessed as effect on body weight at 0.7% w/w applied topically 5 times a day at 3 hrs interval for 10 days measured on day 10 post infection; conditions: in vivo, topical_or_ocular
[15] = Toxicity in Balb/c mouse infected with ACV-sensitive Herpes simplex virus 1 KOS assessed as death at 0.7% w/w applied topically 5 times a day at 3 hrs interval for 10 days measured on day 10 post infection; conditions: in vivo, topical_or_ocular
[16] = Toxicity in Balb/c mouse infected with ACV-resistant Herpes simplex virus 1 AR-29 assessed as death at 0.7% w/w applied topically 5 times a day at 3 hrs interval for 10 days measured on day 10 post infection; conditions: in vivo, topical_or_ocular
Human alphaherpesvirus 1 [17] = assay: Antiviral activity against ACV-resistant Herpes simplex virus 1 AR-29 infected in female Balb/c mouse assessed as change in dermis thickness at 0.7% w/w applied topically 5 times a day at 3 hrs interval for 10 days measured on day 10 post infection by H and E staining based histological analysis; type: functional, organism-based
Human alphaherpesvirus 1 [18] = assay: Antiviral activity against ACV-resistant Herpes simplex virus 1 AR-29 infected in female Balb/c mouse assessed as change in epidermis thickness at 0.7% w/w applied topically 5 times a day at 3 hrs interval for 10 days measured on day 10 post infection by H and E staining based histological analysis; type: functional, organism-based
Human alphaherpesvirus 1 [19] = assay: Antiviral activity against ACV-sensitive Herpes simplex virus 1 KOS infected in male Balb/c mouse assessed as change in epidermis thickness at 0.7% w/w applied topically 5 times a day at 3 hrs interval for 10 days measured on day 10 post infection by H and E staining based histological analysis; conditions: strain KOS

O=c1c2cc(O)c(O)cc2oc2cc(O)c([C@@H]3O[C@H](CO)[C@@H](O)[C@H](O)[C@H]3O)c(O)c12 [MANGIFERIN]
CC50 at 72 h [1]: > 500 µg/mL | inhibition at 3.12 µg/mL (Human alphaherpesvirus 1 [2]): 37.5% | inhibition at 6.25 µg/mL (Human alphaherpesvirus 1 [3]): 93.9% | inhibition at 12.5 µg/mL (Human alphaherpesvirus 1 [4]): 100% | inhibition at 25 µg/mL (Human alphaherpesvirus 1 [5]): 100% | IC50 (Human alphaherpesvirus 1 [6]): 2.9 µg/mL (≈ 6.87 µM) | IC50 (Human alphaherpesvirus 1 [7]): 3.5 µg/mL (≈ 8.29 µM) | selectivity ratio [8]: > 172 | Activity (Human alphaherpesvirus 1 [9]): inactive | Activity (Human alphaherpesvirus 1 [10]): inactive | inhibition at 3.12 µg/mL (Human alphaherpesvirus 1 [11]): 29.2% | Activity (Human alphaherpesvirus 1 [12]): inactive | Activity (Human alphaherpesvirus 1 [13]): Active | Activity [14]: Non-Toxic | Activity [15]: Non-Toxic | Activity [16]: Non-Toxic | Activity (Human alphaherpesvirus 1 [17]): inactive | Activity (Human alphaherpesvirus 1 [18]): inactive | Activity (Human alphaherpesvirus 1 [19]): inactive
